This is an account of results in the EternaBench riboswitch data.

The subject of this data set is MS2 coat protein. The data set can be described thus: apparent Kd, MS2 coat protein; higher = weaker binding; RNA-MaP array; FMN 200 µM where present. The method, boiled down: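 Two titrations, one without ligand and one with constant ligand, were run with SNAP-549-labelled MS2 coat protein from 0.7 or 1.5 nM, doubling to 3 µM. The targets were designs transcribed by stalled E. coli RNA polymerase on Illumina sequencing-chip clusters, in 100 mM Tris-HCl pH 7.5, 80 mM KCl, 4 mM MgCl2, BSA, DTT, yeast tRNA and Tween-20. The apparent Kd is the median of filtered per-cluster binding-curve fits, with green signal normalised to red-channel RNA signal and control-cluster median Fmax.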

The mark [1] stands for this setting: designed as: ON switch for flavin mononucleotide, no ligand.
Setting [2] is: ligand present: flavin mononucleotide, designed as: ON switch for flavin mononucleotide.
[3] abbreviates: designed as: OFF switch for flavin mononucleotide, no ligand.
[4] abbreviates: ligand present: flavin mononucleotide, designed as: OFF switch for flavin mononucleotide.

For orientation: apparent Kd means the concentration giving half-maximal binding under the conditions of the assay. For “GUGGGAAUCACAGGAUAUACAUGCGCCGCUUCGUUCUACAUGAGGAUCACCCAUGUGUGGUCCGUGUAGAAGGGUGUUUGUCAC”, the “apparent Kd” value under setting [1] stood at 45.6 nM and the “apparent Kd” value under setting [2] was found to be 30.1 nM.

“AUUUGAAAGUCAGGAUAUGGUAGAUUAUUCUUAUCAGAAGGGAUUAUUAUACUCAAGUACAUGAGGAUCACCCAUGUUAAAUCA”: the “apparent Kd” value came out at 22.6 nM under setting [1] and 13 nM under setting [2].

Consider “UGUUGUAUUACAGGAUAUCUAUUAGUUUAAUUUAGAGAAGGGUAUUCACAUGAGGAUCACCCAUGUAUAUACGAGGAAGUUGUG”, for which the “apparent Kd” value amounted to 53 nM under setting [1] and 62.2 nM under setting [2].

As for “AUUUAAUUUAAUAAGAUCACAUGAGGAUCACCCAUGUUAUAAUAGGAUAUCAGCUCGUGUAGAGCUGAGAAGGAUUAUAACAUG”, the “apparent Kd” value worked out at 66.3 nM under setting [3] and 35.1 nM under setting [4].

For the sequence “GGCACUAUCACAGGAUAUGCUUUCCUUUGGGAAGCAGAAGGGUGUAACAUGAGGAUCACCCAUGUGGUGCCAGGGCGUGAGCCC”, the “apparent Kd” value under setting [1] was 114 nM and the “apparent Kd” value under setting [2] worked out at 10.9 nM.

In the case of “GUUUCGGGAGGAUAUGCGUGGAUUAUUUUCGUAUGUUGUUUACAUGAGGAUCACCCAUGUAGAAGGUCUGGAGC”, the “apparent Kd” value by setting is: under setting [3], 42.8 nM; under setting [4], 228 nM.

“GCAGCAUAUGCAGGAUAUCAGCACGUGUAGUGCUGAGAAGGGCACAUGAGGAUCACCCAUGUGAUCAAUUAAUAUAUAUGCUGC”: the “apparent Kd” value by setting is: under setting [3], 6.36 nM; under setting [4], 16.4 nM.

On to “CCGAUGGUAUACUAGGAUAUGGGCGCCCUUACAUGAGGAUCACCCAUGUUAUCACAAAUCCGCGGCCAGAAGGAGUUCAUGGGAG”, for which the “apparent Kd” value was found to be 176 nM under setting [1] and 134 nM under setting [2].

Regarding “AACUCGUUAGGAUAUACCGCCAACGAUACCUCGUGAAACAUACAUGAGGAUCACCCAUGUAGAAGGAGCGAGCA”, the “apparent Kd” value was 16.9 nM under setting [3] and 23.3 nM under setting [4].

On to “AGUGUGUGGCAGGAUAUGCAAUUUGUAAGUAUUGCAGAAGGGUCUACAUGAGGAUCACCCAUGUGUGCGGUUGA”, for which the “apparent Kd” value by setting is: under setting [3], 721 nM; under setting [4], 477 nM.

As to “CCACCCUGAGGAUAUCCACCCUCAUACAUGAGGAUCACCCAUGUUAAUGCCUGAGUUCCCGGAGAAGGCAGAUUCC”, the “apparent Kd” value is, setting by setting: under setting [3], 86.5 nM; under setting [4], 63.8 nM.

“CCUACCUUCACAGGAUAUGCUAUCCUUUGGGUAGCAGAAGGGUGAUAACAUGAGGAUCACCCAUGUGGUAGGCCCGGUGACGGG”: the “apparent Kd” value worked out at 1300 nM under setting [1] and 105 nM under setting [2].

With “UUAAAUCAUGUAGGAUAUGCAUGGCGAAGCUACGCAGAAGGACAUGAGGAUCACCCAUGUUCUAGCUACCGAGAACGGUGGCAA”, the “apparent Kd” value is, setting by setting: under setting [3], 19.1 nM; under setting [4], 74.1 nM.

On to “AAUUCGUCAGGAUAUGCAUGUAAUUGUUACAUUUCUCCGUUGCAGAAGGGACAUGAGGAUCACCCAUGUAAGUC”, for which the “apparent Kd” value by setting is: under setting [3], 29.7 nM; under setting [4], 28.7 nM.

As for “UAAAAGACUAGUAUGGUAACCUUCACAUGAGGAUCACCCAUGUAGGAUAUGAGCAGAAAAUCUGCUCAGAAGGACAUGCUAGUC”, the “apparent Kd” value was found to be 3.73 nM under setting [3] and 4.25 nM under setting [4].

Take “GGGUACAUCGGAGGAUAUCAUGUAAAUACAUGAGGAUCACCCAUGUCGAUGGAGAGAUCGGAGAUUGAGAAGGCCGAUGUACCG”: the “apparent Kd” value by setting is: under setting [1], 97.4 nM; under setting [2], 41 nM.

Consider “UUAUGCUUUAAGAAGGUUCAAACUACAUAUUGCGCACAUGAGGAUCACCCAUGUUGGUGAAUAAGAAAGGAUAUUAGACUGUGC”, for which the “apparent Kd” value by setting is: under setting [3], 332 nM; under setting [4], 223 nM.

In the case of “AGUCAGACAGGAUAUACGUGGAUGGAACACUUAUUUCCACUACAUGAGGAUCACCCAUGUAGAAGGGUCUGACA”, the “apparent Kd” value by setting is: under setting [3], 18.8 nM; under setting [4], 19.7 nM.

For “ACAUAAAUUCGAGGAUAUCGGUGAUAUAAUUUACGAGAAGGCGAUAAAAGUUGUAAACUUAUAGACAUGAGGAUCACCCAUGUA”, the “apparent Kd” value by setting is: under setting [1], 34.8 nM; under setting [2], 34 nM.

With “UAAUGAGAGCAGGAUAUCUUAUAAAUGUAUGAAAGAGAAGGGCUCACAUGAGGAUCACCCAUGUGGUCCUAGAU”, the “apparent Kd” value is, setting by setting: under setting [3], 34 nM; under setting [4], 163 nM.
